Screening results as filed in PubChem.
Rows were chosen to be rich in hits. Some 2.9% of all compounds tested hit in one or more screens of this group.
Cneo AK release – causes C. neoformans cell lysis; AID 651654; lysis activity, % at 15 µM; adenylate kinase release luminescence, 4 h; normalised: neutral wells 0, clomiphene wells 100; actives 0.2% (n = 360,000);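 active means mean lysis activity across replicates of at least 80%, whatever share of replicates individually reach that level; inactive means mean lysis activity below 80%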
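Assay system: Cryptococcus neoformans yeast cells / Dosing: single-point compound dose / Timing: 4 h at 37 °C static, read 1 h later / Measured by: luminescence of released adenylate kinase using an AK detection reagent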
PglD DTNB – inhibitors of Campylobacter jejuni PglD acetyltransferase. actives 0.098% (n = 360,000). purified PglD enzyme, DTNB colorimetric CoA detection. inhibition, % at 12.5 µM; in the data active means inhibition above about 16%, passing the limit was not always enough
FGF22 binding-1 – binders of recombinant human FGF22 by thermal shift; Q9HCT0; SYPRO orange fluorescence; percent of sucrose octasulfate shift, DMSO zero; activity (Tm shift, normalised), % at 9.99 µM; actives 1.5% (n = 340,000);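 active means mean Tm shift, scaled 0 neutral to 100 positive control, at about 1.3% or above, every replicate too, limit read from the data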
Target sequence (Q9HCT0 whole entry, looked up): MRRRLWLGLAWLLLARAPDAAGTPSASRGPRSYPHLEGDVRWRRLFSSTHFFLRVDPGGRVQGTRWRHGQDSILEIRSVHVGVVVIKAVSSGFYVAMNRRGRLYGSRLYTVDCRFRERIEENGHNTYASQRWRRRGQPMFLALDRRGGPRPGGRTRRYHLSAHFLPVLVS
Vif imaging – blocks HIV Vif function; HEK293T cells, Vif self-association by quenched fluorescence, imaging, 24 h; inhibition, % at 7.49 µM; actives 0.35% (n = 340,000); in the data active means inhibition above about 50%, passing the limit was not always enough
PGC1a acetyl inh – modulators of PGC1a acetylation; actives 0.17% (n = 350,000); U2OS PGC1a acetylation, AlphaScreen anti-acetyl-lysine; with virally co-expressed GCN5 acetyltransferase; inhibition, % at 15.6 µM;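 active means every replicate shows inhibition of at least 40%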;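 further: 0% = neutral control wells and 100% = positive control wells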
rRNA inh HTS – selective bacterial rRNA inhibition in E. coli; E. coli WT GFP vs humanized-ribosome RFP mutants, fluorescence, 24 h; stronger effect = lower value; DMSO median 0, no signal -100; GFP signal change (wild-type ribosome), % (test concentration not listed); actives 1.6% (n = 350,000);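 active means significant combined selectivity score with lowered wild-type GFP, culture density cut under 30%, mutant RFP and density less affected; inactive means any of these conditions unmet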
FGF22 binding-2 – FGF22 (human) binding in thermal shift | shares compounds with FGF22 binding-1 | recombinant FGF22 thermal shift, SYPRO orange fluorescence | thermal shift activity, °C (ΔTm) at 38 µM | actives 2% (n = 1,000) | AID 720646;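 active means fitted rise in melting shift crosses a set limit at or below the top valid dose tested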
FGF22 TSA – FGF22 (human) binding by thermal shift | shares compounds with FGF22 binding-1 | 50 tested, under 10 active | Thermal shift assay, SYPRO orange, melting temperature shift | Tm shift (activity), % at 38 µM;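 active means compounds whose fitted dose curve of melting temperature shift rises past a set threshold within the tested doses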
SYPRO no-protein – compound-only SYPRO artifact for FGF22 binders. shares compounds with FGF22 binding-1. compound-only SYPRO orange thermal shift counter-screen, no protein. AC50, µM (doses to about 38 µM). actives 2% (n = 1,000). AID 743019;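 active means rising signal whose fitted curve reaches the 0.54 level within the top valid dose, showing a melting point, actives reach about 13 µM in these data; inactive means the rest, including activity in the opposite direction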; further: value is where the raw curve crosses a fixed level and not half-maximal
Numbers without * were called inactive; i = inactive; · = not tested or not shown; ! = a repeat was not active; [ ] = dose if it differs, or a comment.

SMILES	Cneo AK release	PglD DTNB	FGF22 binding-1	Vif imaging	PGC1a acetyl inh	rRNA inh HTS	FGF22 binding-2	SYPRO no-protein	others
COc1cc(C2C(C#N)=C(N)Oc3n[nH]c(-c4cccnc4)c32)cc(Br)c1O (stereo not given)	0	-1	1.8*	-2	·	-13	0.28	i
CNC[C@H]1Oc2cc(Br)ccc2S(=O)(=O)N([C@@H](C)CO)C[C@H]1C	-1	7	0	-12	-1	4	·	·
COCC(=O)Nc1ccc2c(c1)OC[C@H](C)N(CCc1ccccc1)C[C@@H](C)[C@@H](OC)CN(C)C2=O	1	4	0	·	9	0	·	·
CC(C)NC(=O)N[C@H]1CC[C@@H](CCNC(=O)C2CCOCC2)O[C@@H]1CO	-1	1	0	·	7	3	·	·
COc1cccc(/C=C/C(=O)N2CCN(c3ccccn3)CC2)c1	0	1	0	5	·	-16	·	·
CN(CC1CCOCC1)C(=O)c1ccc2nc(Cc3cccc(Cl)c3)oc2c1	-4	-1	0	·	-2	-6	·	·
CCOC(=O)C1CCC(CNCc2ccccc2C)CC1 (stereo not given)	0	1	1.6*	-6	21	17	0.054	i
Cc1cccc(NC(=O)CCN2CCOCC2)c1	1	-3	·	-4	5	·	·	·
CCOC(=O)Nc1ccc(C)cc1NC(=O)OCC	1	0	·	-4	-9	8	·	·
C[C@@H]1CN([C@H](C)CO)C(=O)Cc2cc(NS(C)(=O)=O)ccc2O[C@@H]1CN(C)Cc1ccc(C(=O)O)cc1	1	5	39*	·	1	3	0.04[42 µM]	i
CCNC1=C(Cl)C(=O)c2ccccc2C1=O	-3	3	·	4	-6	·	·	·
C[C@H](CO)N1C[C@H](C)[C@@H](CN(C)Cc2ccc(C(F)(F)F)cc2)OCc2cn(nn2)CCCC1=O	·	·	·	·	10	0	·	·
CC(C)C#Cc1cnc2c(c1)C(=O)N([C@@H](C)CO)C[C@@H](C)[C@H](CN(C)C(=O)c1cnccn1)O2	-4	7	1.3*	·	-4	2	0.028	i
Cc1cc(C2=NNC(=NCc3ccccc3)SC2)c(C)n1-c1c(C)n(C)n(-c2ccccc2)c1=O	·	·	0	4	·	-1	·	·
NC(c1ccc(F)c(F)c1)c1nc(-c2cncnc2)cs1 (stereo not given)	0	-9	38*	13	-5	-9	0.11	i
Cc1ccc(S(=O)(=O)Nc2cccc3c2O[C@@H](CN(C)CC2CC2)[C@H](C)CN([C@H](C)CO)C3=O)cc1	16	3	0	·	·	3	·	·
Cc1cccc(NC(=S)N(Cc2ccc(Br)cc2)Cc2ccc(C(=O)O)cc2)c1	0	5	0	1	·	-8	·	·
O=c1cc[nH]c2ccc(Cl)cc12	0	4	72*	0	·	4	0.18	i
Cc1nn(C)cc1-c1n[nH]c(=S)n1-c1ccc(Cl)cc1	3	-3	0	-13	13	9	·	·
CCC(c1nc2ccccc2[nH]1)n1c(-c2ccnc(Cl)c2)nc2ccccc21 (stereo not given)	·	·	0	·	·	-21	·	·
O=C(C[C@@H]1C=C[C@@H](NC(=O)CN2CCOCC2)[C@H](CO)O1)NCCc1ccncc1	·	·	·	·	4	4	·	·
C[C@H]1CN([C@@H](C)CO)C(=O)c2cc(C#CCN(C)C)cnc2O[C@H]1CN(C)C(=O)Nc1ccccc1F	0	1	0	·	-8	4	·	·
O=C(CC1CC1)N1CC2(C1)[C@@H](c1ccccc1)[C@@H](CO)N2S(=O)(=O)Cc1ccccc1	·	·	1.3*	·	-10	1	-0.11	i
CNC(=O)C[C@H]1CC[C@@H]2[C@H](COc3ccc(NC(=O)c4ccccc4OC)cc3C(=O)N2C)O1	-5	-1	2.6*	·	4	-7	-0.021	i
COc1cccc(NC(=O)N(C)C[C@@H]2Oc3cc(-c4ccccc4F)ccc3S(=O)(=O)N([C@H](C)CO)C[C@@H]2C)c1	-3	1	4.0*	·	-14	-5	-0.21[42 µM]	i
SMILES	Cneo AK release	PglD DTNB	FGF22 binding-1	Vif imaging	PGC1a acetyl inh	rRNA inh HTS	FGF22 binding-2	SYPRO no-protein	others
CC[C@H]1C/C=C\C[C@H](c2ccccc2)NC(=O)CCC(=O)N1	·	·	·	·	·	2	·	·
COc1cccc(NC(=O)CN(C)C(=O)c2ccc(N3CCCCC3)c([N+](=O)[O-])c2)c1	-5	3	2.1*	0	-5	-15	0.3	i
O=C(C[C@@H]1CC[C@@H]2[C@H](COC[C@@H](O)CN2C(=O)Nc2cccc(Cl)c2)O1)NCC1CCCCC1	-9	4	14*	·	9	-56	0.033	i
O=C(N/N=C/c1ccc2c(c1)OCO2)c1ccc2c(c1)OCO2	-2	5	0	-3	-1	-3	·	·
O=C1NC[C@@H](CCCCN2C[C@H](Cc3ccccc3)N(CCc3ccc(O)cc3)C(=O)C2=O)N(CC2CCCCC2)C1=O	·	·	1	·	·	-6	·	·
C[C@H](CO)N1C[C@H](C)[C@@H](CN(C)S(=O)(=O)c2ccccc2)Oc2ccc(NS(=O)(=O)c3cn(C)cn3)cc2C1=O	2	0	2.3*!	1	-17	4	0.026	i
OC[C@H]1[C@@H]2c3ccccc3NC[C@@H]2N1Cc1ccccc1Cl	-2	-2	1.4*	·	7	1	0.23[42 µM]	i
Cc1nc(Oc2ccccc2)c2ccsc2n1	0	-2	1.4*	-3	5	4	-0.015	i
